Assay results from ChEMBL document CHEMBL2177098, “Synthesis and evaluation of novel ¹⁸F labeled 2-pyridinylbenzoxazole and 2-pyridinylbenzothiazole derivatives as ligands for positron emission tomography (PET) imaging of β-amyloid plaques” (J Med Chem, 2012).

Columns and labels:
Intestine [1] = test: Drug uptake in ICR mouse intestine assessed per organ at 370 kBq/100 ul, iv at 60 mins by gamma-counting analysis; type: ADME, organism-based; details: in vivo, 1 h
Outline: (§1)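 Male ICR mice (5 weeks, about 20 g) got 18F tracer in saline (370 KBq per 100 μL) via tail vein; n = 5 per time point, killed at 2, 10, 30, 60 min. Organs removed and γ-counted against diluted injectate; expressed as % injected dose per organ.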

Spleen [2] = test: Drug uptake in ICR mouse spleen at 370 kBq/100 ul, iv at 60 mins by gamma-counting analysis; type: ADME, organism-based; details: in vivo, 1 h
Outline: (§2)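 Male ICR mice (5 weeks, about 20 g) got 18F tracer in saline (370 KBq per 100 μL) via tail vein; n = 5 per time point, killed at 2, 10, 30, 60 min. Organs weighed and γ-counted; percent dose per gram wet tissue from comparison with diluted injectate aliquots.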

Bone [3] = test: Drug uptake in ICR mouse bone at 370 kBq/100 ul, iv at 30 mins by gamma-counting analysis; type: ADME, organism-based, Bone element; details: in vivo, 0.5 h; outline: as §2
Brain [4] = test: Drug uptake in ICR mouse brain at 370 kBq/100 ul, iv at 60 mins by gamma-counting analysis; type: ADME, organism-based; details: in vivo, 1 h; outline: as §2
Liver [5] = test: Drug uptake in ICR mouse liver at 370 kBq/100 ul, iv at 10 mins by gamma-counting analysis; type: ADME, organism-based; details: in vivo; outline: as §2
Bone [6] = test: Drug uptake in ICR mouse bone at 370 kBq/100 ul, iv at 2 mins by gamma-counting analysis; type: ADME, organism-based, Bone element; details: in vivo; outline: as §2
Brain [7] = test: Drug uptake in ICR mouse brain at 370 kBq/100 ul, iv at 2 mins by gamma-counting analysis; type: ADME, organism-based; details: in vivo; outline: as §2
Heart [8] = test: Drug uptake in ICR mouse heart at 370 kBq/100 ul, iv at 60 mins by gamma-counting analysis; type: ADME, organism-based; details: in vivo, 1 h; outline: as §2
Stomach [9] = test: Drug uptake in ICR mouse stomach assessed per organ at 370 kBq/100 ul, iv at 10 mins by gamma-counting analysis; type: ADME, organism-based; details: in vivo; outline: as §1
Heart [10] = test: Drug uptake in ICR mouse heart at 370 kBq/100 ul, iv at 10 mins by gamma-counting analysis; type: ADME, organism-based; details: in vivo; outline: as §2
Stomach [11] = test: Drug uptake in ICR mouse stomach assessed per organ at 370 kBq/100 ul, iv at 2 mins by gamma-counting analysis; type: ADME, organism-based; details: in vivo; outline: as §1
Lung [12] = test: Drug uptake in ICR mouse lung at 370 kBq/100 ul, iv at 2 mins by gamma-counting analysis; type: ADME, organism-based; details: in vivo; outline: as §2
Spleen [13] = test: Drug uptake in ICR mouse spleen at 370 kBq/100 ul, iv at 30 mins by gamma-counting analysis; type: ADME, organism-based; details: in vivo, 0.5 h; outline: as §2
Kidney [14] = test: Drug uptake in ICR mouse kidney at 370 kBq/100 ul, iv at 60 mins by gamma-counting analysis; type: ADME, organism-based; details: in vivo, 1 h; outline: as §2
Stomach [15] = test: Drug uptake in ICR mouse stomach assessed per organ at 370 kBq/100 ul, iv at 30 mins by gamma-counting analysis; type: ADME, organism-based; details: in vivo, 0.5 h; outline: as §1
Stomach [16] = test: Drug uptake in ICR mouse stomach assessed per organ at 370 kBq/100 ul, iv at 60 mins by gamma-counting analysis; type: ADME, organism-based; details: in vivo, 1 h
Outline: (§3)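 Normal male ICR mice (5 weeks, about 20 g) received the ¹⁸F tracer in saline (370 KBq per 100 μL) by tail-vein injection. Groups of n = 5 were killed at 2, 10, 30 and 60 min. Organs were removed, weighed and γ-counted against diluted aliquots of the injectate, giving % dose per gram. Stomach and intestine were expressed per organ. The brain ratio is 2 min/60 min uptake. Values are mean ± SD.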

Intestine [17] = test: Drug uptake in ICR mouse intestine assessed per organ at 370 kBq/100 ul, iv at 10 mins by gamma-counting analysis; type: ADME, organism-based; details: in vivo; outline: as §1
Bone [18] = test: Drug uptake in ICR mouse bone at 370 kBq/100 ul, iv at 10 mins by gamma-counting analysis; type: ADME, organism-based, Bone element; details: in vivo; outline: as §2
Blood [19] = test: Drug uptake in ICR mouse blood at 370 kBq/100 ul, iv at 60 mins by gamma-counting analysis; type: ADME, organism-based; details: in vivo, 1 h; outline: as §2
Blood [20] = test: Drug uptake in ICR mouse blood at 370 kBq/100 ul, iv at 30 mins by gamma-counting analysis; type: ADME, organism-based; details: in vivo, 0.5 h; outline: as §2
Brain [21] = test: Drug uptake in healthy human brain at 370 KBq/100 ul after 1 hr by autoradiographic analysis; type: ADME, tissue-based; details: in vitro
Brain [22] = test: Ratio of drug uptake in brain at 2 mins to drug uptake in brain at 60 mins in ICR mouse at 370 KBq/100 ul, iv; type: ADME, organism-based; details: in vivo; outline: as §3
Spleen [23] = test: Drug uptake in ICR mouse spleen at 370 kBq/100 ul, iv at 10 mins by gamma-counting analysis; type: ADME, organism-based; details: in vivo; outline: as §2
Brain [24] = test: Drug uptake in wild type C57BL6 mouse brain at 370 KBq/100 ul after 1 hr by autoradiographic analysis; type: ADME, tissue-based; details: in vitro
Outline: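 Paraffin brain sections from 12-month-old male control C57BL6 mice were deparaffinized through xylene and graded ethanol, then held in PBS (0.2 M, pH 7.4) for 30 min. They were incubated with the ¹⁸F tracer (370 KBq per 100 μL) for 1 h at room temperature. Sections were washed in 40% EtOH, rinsed with water for 1 min, dried, and exposed to a phosphor plate for 2 h. The same sections were then stained with thioflavin S.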

Blood [25] = test: Drug uptake in ICR mouse blood at 370 kBq/100 ul, iv at 10 mins by gamma-counting analysis; type: ADME, organism-based; details: in vivo; outline: as §2
Kidney [26] = test: Drug uptake in ICR mouse kidney at 370 kBq/100 ul, iv at 30 mins by gamma-counting analysis; type: ADME, organism-based; details: in vivo, 0.5 h; outline: as §2
Intestine [27] = test: Drug uptake in ICR mouse intestine assessed per organ at 370 kBq/100 ul, iv at 30 mins by gamma-counting analysis; type: ADME, organism-based; details: in vivo, 0.5 h; outline: as §1
Lung [28] = test: Drug uptake in ICR mouse lung at 370 kBq/100 ul, iv at 10 mins by gamma-counting analysis; type: ADME, organism-based; details: in vivo; outline: as §2
Liver [29] = test: Drug uptake in ICR mouse liver at 370 kBq/100 ul, iv at 60 mins by gamma-counting analysis; type: ADME, organism-based; details: in vivo, 1 h; outline: as §2
Brain [30] = test: Drug uptake in ICR mouse brain at 370 kBq/100 ul, iv at 30 mins by gamma-counting analysis; type: ADME, organism-based; details: in vivo, 0.5 h; outline: as §2
Intestine [31] = test: Drug uptake in ICR mouse intestine assessed per organ at 370 kBq/100 ul, iv at 2 mins by gamma-counting analysis; type: ADME, organism-based; details: in vivo; outline: as §1
Kidney [32] = test: Drug uptake in ICR mouse kidney at 370 kBq/100 ul, iv at 10 mins by gamma-counting analysis; type: ADME, organism-based; details: in vivo; outline: as §2
Brain [33] = test: Drug uptake in ICR mouse brain at 370 kBq/100 ul, iv at 10 mins by gamma-counting analysis; type: ADME, organism-based; details: in vivo; outline: as §2
Liver [34] = test: Drug uptake in ICR mouse liver at 370 kBq/100 ul, iv at 2 mins by gamma-counting analysis; type: ADME, organism-based; details: in vivo; outline: as §2
Heart [35] = test: Drug uptake in ICR mouse heart at 370 kBq/100 ul, iv at 30 mins by gamma-counting analysis; type: ADME, organism-based; details: in vivo, 0.5 h; outline: as §2
Kidney [36] = test: Drug uptake in ICR mouse kidney at 370 kBq/100 ul, iv at 2 mins by gamma-counting analysis; type: ADME, organism-based; details: in vivo; outline: as §2
[37] = Displacement of [125I]-IMPY from amyloid beta (1 to 42) fibrils after 2 hrs by gamma-counting analysis
Outline: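 Competition binding with aggregated Aβ1-42 fibrils and [125I]IMPY (60000−100000 cpm/100 μL) in 0.05% BSA (1 mL total); inhibitors 10⁻⁴−10^−8.5 M in ethanol. Incubated 37 °C for 2 h, then GF/B vacuum filtration with PBS (0.02 M, pH 7.4) washes and γ counting. Three repeats; IC50 converted to Ki by Cheng−Prusoff.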

Liver [38] = test: Drug uptake in ICR mouse liver at 370 kBq/100 ul, iv at 30 mins by gamma-counting analysis; type: ADME, organism-based; details: in vivo, 0.5 h; outline: as §2
Bone [39] = test: Drug uptake in ICR mouse bone at 370 kBq/100 ul, iv at 60 mins by gamma-counting analysis; type: ADME, organism-based, Bone element; details: in vivo, 1 h; outline: as §2
Lung [40] = test: Drug uptake in ICR mouse lung at 370 kBq/100 ul, iv at 60 mins by gamma-counting analysis; type: ADME, organism-based; details: in vivo, 1 h; outline: as §2
Spleen [41] = test: Drug uptake in ICR mouse spleen at 370 kBq/100 ul, iv at 2 mins by gamma-counting analysis; type: ADME, organism-based; details: in vivo; outline: as §2
[42] = n-Octanol-PBS buffer partition coefficient, log D of the compound at 1.5 MBq after 3 mins at pH 7.4; type: physicochemical
Outline: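 The tracer was partitioned between n-octanol and PBS by vortexing for 3 min at room temperature, then centrifuged for 5 min at 3000 rpm. Samples of the octanol (50 μL) and aqueous (500 μL) layers were counted. log D is the log of the octanol/PBS counts-per-gram ratio. The octanol layer was repartitioned until values were consistent. Measured in triplicate and repeated three times.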

Heart [43] = test: Drug uptake in ICR mouse heart at 370 kBq/100 ul, iv at 2 mins by gamma-counting analysis; type: ADME, organism-based; details: in vivo; outline: as §2
Lung [44] = test: Drug uptake in ICR mouse lung at 370 kBq/100 ul, iv at 30 mins by gamma-counting analysis; type: ADME, organism-based; details: in vivo, 0.5 h; outline: as §2
Blood [45] = test: Drug uptake in ICR mouse blood at 370 kBq/100 ul, iv at 2 mins by gamma-counting analysis; type: ADME, organism-based; details: in vivo; outline: as §2

Compound: CNc1ccc(-c2nc3ccc(OCCOCCOCC[18F])cc3s2)cn1
- Drug uptake (Intestine [1]): 18.6 %ID
- Drug uptake (Spleen [2]): 1.49 % ID/g
- Drug uptake (Bone [3]): 1.33 % ID/g
- Drug uptake (Brain [4]): 1.26 % ID/g
- Drug uptake (Liver [5]): 9.38 % ID/g
- Drug uptake (Bone [6]): 1.19 % ID/g
- Drug uptake (Brain [7]): 2.23 % ID/g
- Drug uptake (Heart [8]): 1.85 % ID/g
- Drug uptake (Stomach [9]): 9.44 %ID
- Drug uptake (Heart [10]): 2.16 % ID/g
- Drug uptake (Stomach [11]): 2.96 %ID
- Drug uptake (Lung [12]): 5.53 % ID/g
- Drug uptake (Spleen [13]): 1.74 % ID/g
- Drug uptake (Kidney [14]): 2.66 % ID/g
- Drug uptake (Stomach [15]): 11.46 %ID
- Drug uptake (Stomach [16]): 8.78 %ID
- Drug uptake (Intestine [17]): 10.06 %ID
- Drug uptake (Bone [18]): 0.86 % ID/g
- Drug uptake (Blood [19]): 2.94 % ID/g
- Drug uptake (Blood [20]): 3.49 % ID/g
- Drug uptake (Brain [21]): Not Active
- Ratio (Brain [22]): 1.77
- Drug uptake (Spleen [23]): 2.05 % ID/g
- Drug uptake (Brain [24]): Not Active
- Drug uptake (Blood [25]): 4.25 % ID/g
- Drug uptake (Kidney [26]): 3.12 % ID/g
- Drug uptake (Intestine [27]): 21.68 %ID
- Drug uptake (Lung [28]): 3.36 % ID/g
- Drug uptake (Liver [29]): 4.12 % ID/g
- Drug uptake (Brain [30]): 1.31 % ID/g
- Drug uptake (Intestine [31]): 5.69 %ID
- Drug uptake (Kidney [32]): 4.04 % ID/g
- Drug uptake (Brain [33]): 1.63 % ID/g
- Drug uptake (Liver [34]): 15.22 % ID/g
- Drug uptake (Heart [35]): 1.96 % ID/g
- Drug uptake (Kidney [36]): 6.02 % ID/g
- Ki [37]: 9.3 nM
- Drug uptake (Liver [38]): 8.16 % ID/g
- Drug uptake (Bone [39]): 1.42 % ID/g
- Drug uptake (Lung [40]): 1.93 % ID/g
- Drug uptake (Spleen [41]): 2.68 % ID/g
- logD at 0.05 h [42]: 2.85
- Drug uptake (Heart [43]): 3.53 % ID/g
- Drug uptake (Lung [44]): 3.11 % ID/g
- Drug uptake (Blood [45]): 6.92 % ID/g
